# Most compounds without a hit are left out; they make up all but 2.7% or so of the library.
# ARFGAP1 inhibitor – inhibitors of rat ARFGAP1; Q62848; Arfgap1-stimulated ARF1 GTP hydrolysis, GDP FP detection; inhibition, % at 16.5 µM; 360,000 compounds, 0.26% hits; AID 651572;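 active = inhibition above a per-plate limit, mean inhibition of low control wells plus 3 SD, cut at about 25% in these data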;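 note: 0% = DMSO wells with enzyme and 100% = wells lacking Arfgap1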
# Target sequence (Q62848 1-136 limits assumed): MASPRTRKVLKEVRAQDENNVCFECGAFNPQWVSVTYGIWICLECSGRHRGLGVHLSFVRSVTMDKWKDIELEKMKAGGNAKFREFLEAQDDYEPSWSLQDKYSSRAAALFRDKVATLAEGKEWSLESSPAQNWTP
#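 Material: rat Arfgap1 catalytic domain, aa 1-136; also added: human ARF1(Δ1-17)-GTP substrate; compound dosing: one concentration, 16.5 µM, DMSO 1.26%; incubation: GTP hydrolysis reaction 2 h at 25 °C; measured by: Tracer-displacement fluorescence polarization with EDTA stop, 620/688 nm; evaluation: % inhibition from polarization; repeats: one replicate per compound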
# PAFAH1B3 inh – PAFAH1B3 (human) inhibition | Q15102 | recombinant PAFAH1B3, FP-rhodamine probe, fluorescence polarization | inhibition, % at 3.39 µM | 340,000 compounds, 0.28% hits;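 active = inhibition above the screen-wide average of all tested compounds plus 3 SD, cut at about 25% in these data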;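 note: 0% = enzyme with DMSO only and 100% = wells lacking PAFAH1B3 protein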
# ASAP1 inh – blocks human ASAP1-stimulated Arf1 GTP hydrolysis. AID 624377. 360,000 compounds, 0.19% hits. inhibition, % at 16.5 µM. Q9ULH1. GDP FP detection; in the data active = inhibition above about 25%;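 note: 0% = vehicle with enzyme and substrate and 100% = no enzyme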
# Target sequence (Q9ULH1 325-724 limits assumed): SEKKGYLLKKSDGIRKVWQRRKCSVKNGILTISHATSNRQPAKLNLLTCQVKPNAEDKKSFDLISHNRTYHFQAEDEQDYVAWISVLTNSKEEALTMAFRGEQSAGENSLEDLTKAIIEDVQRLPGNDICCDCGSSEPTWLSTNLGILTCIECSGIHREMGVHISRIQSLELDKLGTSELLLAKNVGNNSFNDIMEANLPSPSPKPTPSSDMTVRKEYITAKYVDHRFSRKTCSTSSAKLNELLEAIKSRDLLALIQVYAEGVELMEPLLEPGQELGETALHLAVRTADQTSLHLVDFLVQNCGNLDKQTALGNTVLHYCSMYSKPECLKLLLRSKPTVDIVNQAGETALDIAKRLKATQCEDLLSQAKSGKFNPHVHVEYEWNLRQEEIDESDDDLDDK
# pPAFAH inh – pPAFAH (human) enzyme inhibition | Q13093 | recombinant pPAFAH, FP-rhodamine probe fluorescence polarization | inhibition, % at 3.39 µM | 330,000 compounds, 1.5% hits;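 active = inhibition above the mean inhibition across the screen plus 3 SD, cut at about 25% in these data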;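 note: inhibitors block binding of the rhodamine activity-based probe so polarization drops; 0% = enzyme with DMSO and 100% = wells lacking pPAFAH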
# PAFAH1B2 FP inh – blocks human PAF acetylhydrolase 1b catalytic subunit 2; recombinant PAFAH1B2, FP-rhodamine activity probe, fluorescence polarization; inhibition, % at 3.39 µM; 340,000 compounds, 1.2% hits; P68402;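 active = inhibition above the mean of all tested compounds plus 3 SD, cut at about 24% in these data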;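 note: 0% = enzyme with DMSO and 100% = wells lacking PAFAH1B2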
# PAFAH2 inh – inhibitors of human PAFAH2; 340,000 compounds, 0.99% hits; inhibition, % at 3.39 µM; recombinant PAFAH2, FP-rhodamine activity probe, fluorescence polarization; AID 492956; Q99487;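 active = inhibition above the mean over all tested compounds plus 3 SD, cut at about 30% in these data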;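 note: inhibitors block probe labeling of enzyme so polarization drops; 0% = enzyme with DMSO and 100% = wells lacking PAFAH2 protein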
# PAFAH2 FP conf – confirmation of human PAFAH2 inhibitors | AID 493030 | shares compounds with PAFAH2 inh | inhibition, % at 3.39 µM | 2,300 compounds, 65% hits | recombinant PAFAH2, FP-rhodamine activity probe, fluorescence polarization;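 active = mean inhibition over three repeats above a set limit taken from the earlier primary screen, cut at about 30% in these data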;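 note: inhibitor blocks binding of rhodamine activity probe so polarization falls; 0% = enzyme with DMSO and 100% = wells lacking PAFAH2 protein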
# * = called active by the depositor; / = not tested or not shown.
SMILES,ARFGAP1 inhibitor,PAFAH1B3 inh,ASAP1 inh,pPAFAH inh,PAFAH1B2 FP inh,PAFAH2 inh,PAFAH2 FP conf
COC(=O)[C@]12CCCCC=C1N(CCc1ccc(OC)c(OC)c1)C(=O)[C@H](CC(=O)N1CCC(c3ccccc3)CC1)C2,-6,/,11,/,/,/,/
CN(C)c1ccc(/C=C(\C#N)c2ccccc2)cc1,/,13,/,/,7,8,/
Cc1ccc(C(=O)O/N=C(\N)Cc2cccc3ccccc23)cc1,7,-5,2,10,-2,67*,74*
COC(=O)C1=C(C)N(C)C(=NCc2ccc(OC)cc2)NC1c1cccc(C(F)(F)F)c1 (stereo not drawn),5,/,-1,/,/,/,/
COc1ccccc1CNC(=O)COC(=O)c1ccc(N2CCCC2=O)cc1,13,7,8,0,8,60*,46*
Cc1cc(C(=O)OCC(=O)Nc2cccc([N+](=O)[O-])c2)c(C)o1,4,2,-10,4,5,75*,78*
NC(=O)Nc1ccc(C(=O)OCC(=O)Nc2ccc(Cl)cn2)cc1,-5,5,10,9,5,82*,72*
O=C(Nc1cccc(Cl)c1)c1cc(N=Nc2ccc([N+](=O)[O-])cc2Cl)ccc1O,-2,23,3,22,18,33*,4
CC(C)C[C@H](NC(=O)c1[nH]cnc1C(=O)N[C@@H](Cc1ccccc1)C(=O)OCc1ccccc1)C(=O)OCc1ccccc1,8,-10,8,10,-5,-14,/
Cc1cccc(NC(=O)CNC(=O)c2cccs2)n1,-2,10,4,4,2,2,/
CC(NC(=O)COC(=O)c1cccs1)c1ccccc1 (stereo not drawn),6,10,-3,1,3,60*,47*
O=C(COC(=O)c1c2c(nc3ccccc13)/C(=C/c1ccco1)CC2)NC1CCCC1,-4,18,12,/,4,36*,7
COc1ccc(C(=O)OCC(=O)Nc2ccc3c(c2)OCCO3)c(OC)c1,0,3,6,1,4,55*,50*
CCOc1ccccc1C(=O)OCC(=O)Nc1ccc(N2CCCCC2)cc1,12,-5,-1,22,4,36*,28
COc1ccc(C(=O)OCn2nnc3ccccc3c2=O)cc1,2,-4,0,-2,8,43*,37*
COc1ccccc1/C=C/C(=O)OCC(=O)Nc1ccc2c(c1)OCCO2,1,5,2,16,-1,80*,78*
CCCCN(C)CCN1C(=O)C2C(C(=O)Nc3cccc(OC)c3)C3C=CC2(O3)C1C(=O)NC1CCCCC1C (stereo not drawn),2,4,0,-2,1,-3,/
COc1ccc(NC(=O)COC(=O)c2ccccc2SCC(=O)N2CCCC2)cc1,-9,1,4,6,0,61*,62*
CCSC1=N/C(=C\c2ccc(C(=O)O)cc2)C(=O)S1,0,11,10,2,0,31*,15
C[C@H](CO)N1C[C@H](C)[C@@H](CN(C)C(=O)NC2CCCCC2)Oc2c(NC(=O)Nc3ccc(C(F)(F)F)cc3)cccc2C1=O,6,-5,8,1,8,-4,/
O=C(COC(=O)/C=C/c1ccc(Cl)cc1)NCCC1=CCCCC1,2,12,-1,5,3,16,/
O=C(COC(=O)/C=C/c1cccc(F)c1)Nc1cccc(S(=O)(=O)NC2=NCCCCC2)c1,2,-1,11,2,4,39*,16
Cc1cc(N2CCN(C(=O)OC(C)(C)C)C[C@H]2C)ccc1N1CCS(=O)(=O)CC1,3,/,7,/,/,/,/
Cc1ccc(S(=O)(=O)N(C)C)cc1NC(=O)COC(=O)c1ccc2c(c1)OCCO2,-2,6,-5,11,9,64*,64*
COc1ccc(/C=C/C(=O)OCC(=O)N2CCCCCC2)c(OC)c1,3,-11,3,-1,1,44*,36*
SMILES,ARFGAP1 inhibitor,PAFAH1B3 inh,ASAP1 inh,pPAFAH inh,PAFAH1B2 FP inh,PAFAH2 inh,PAFAH2 FP conf
CC(C)N(C(=S)NCc1ccccc1)C(C)C,-9,2,6,4,0,-1,/
O=c1c2c(nc3c(-c4cccc5ccccc45)c[nH]n13)CCC2,-11,6,-2,11,1,68*,69*
Cc1ccc(C(=O)O/N=C(\N)Cc2cccs2)cc1[N+](=O)[O-],-23,5,1,13,3,36*,12
CC(=O)c1cccc(NC(=O)c2cc(S(=O)(=O)N3CCCCC3)ccc2N2CCOCC2)c1,4,/,2,/,/,/,/
Cc1ccc(C(=O)OCC(=O)NCc2cccs2)c(C)c1,-5,6,1,1,-3,32*,25
N/C(Cc1cccs1)=N\OC(=O)COc1ccc(Br)cc1Cl,9,1,4,5,10,5,/
Cc1ccc(S(=O)(=O)Nc2ccc(S(=O)(=O)N3CCCC3)cc2)cc1,2,8,7,-3,4,0,/
O=C(OCC(=O)N1CCN(Cc2ccccc2)CC1)c1cc(Cl)ccc1[N+](=O)[O-],-10,3,-8,2,2,9,/
Cc1ccc2[nH]c(-c3ccccc3)cc(=O)c2c1,-2,12,1,-4,4,8,/
COc1ccc(NC(=O)COC(=O)c2ccc(-n3cnnn3)cc2)cc1Cl,24,1,8,-1,-4,35*,27
CN(C)c1ccc(/C=C(\Cl)c2nc3ccccc3s2)cc1,/,8,/,2,1,-2,/
Cc1ccccc1CN1[C@@H](C)[C@H](c2ccccc2)Oc2cccc(N3CCCC3)c2S1(=O)=O,11,/,9,/,/,/,/
Cc1ccc(C(=O)O/N=C/c2ccc3c(c2)OCO3)cc1,-1,-1,-3,12,-2,48*,51*
CC1CCc2c(C(=O)Nc3ccc(OC(F)(F)F)cc3)csc2C1 (stereo not drawn),8,-1,-6,-5,2,-10,/
O=C(/C=C/c1ccc(Cl)cc1Cl)OCC(=O)N1CCCC1,-5,-4,0,8,2,2,/
COc1ccc(CNS(=O)(=O)c2cc3c4c(c2)C(C)C(=O)N4CCC3)cc1 (stereo not drawn),-10,9,3,8,3,0,/
Cc1ccc2oc(=O)c3cnn(CC(=O)N(CCC(C)C)Cc4ccco4)c3c2c1,-8,0,-1,7,2,15,/
CCCCCCC(=O)O,-7,10,4,1,1,-1,/
O=C(O/N=C1\CCS(=O)(=O)c2sccc21)c1c(F)cccc1F,-3,-2,-5,8,6,2,/
CC1CCCN(C(=O)COC(=O)c2ccc3[nH]c4c(c3c2)CCCC4)C1 (stereo not drawn),3,-2,-3,9,5,41*,26
CCOc1ncccc1C(=O)OCC(=O)c1ccc(Cl)s1,11,8,-7,8,4,44*,17
COc1ccccc1/C=C/C(=O)OCC(=O)NC(=O)NC1CCCC1,0,-6,11,-2,5,58*,44*

# From PubChem
